Measurements reported in paper PMC10433104 (Journal of medicinal chemistry, 2023).

Molecular target: PDE4D7-S129D (PDE4D*) (Homo sapiens, UniProt Q08499, S190D)
Experiment: PDE4 enzyme inhibition assay
Type: biochemical
Conditions: ratio of IC50 for PDE4B* over that for PDE4D*
Summary of the method: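 Mutationally activated dimeric enzymes were used: PDE4D7-S129D (PDE4D*) and PDE4B1-S133D (PDE4B*). PDE4B served as the comparator for the PDE4 subtypes. Activity was read with a real-time coupled enzyme assay rather than a fluorescein-labelled cAMP substrate. An IC50 was obtained against each enzyme, and selectivity was taken as PDE4B* IC50 divided by PDE4D* IC50 (B/D ratio).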

PDE4D7-S129D (PDE4D*), sequence (Q08499 1-748 isoform Q08499-11 S129D, species assumed): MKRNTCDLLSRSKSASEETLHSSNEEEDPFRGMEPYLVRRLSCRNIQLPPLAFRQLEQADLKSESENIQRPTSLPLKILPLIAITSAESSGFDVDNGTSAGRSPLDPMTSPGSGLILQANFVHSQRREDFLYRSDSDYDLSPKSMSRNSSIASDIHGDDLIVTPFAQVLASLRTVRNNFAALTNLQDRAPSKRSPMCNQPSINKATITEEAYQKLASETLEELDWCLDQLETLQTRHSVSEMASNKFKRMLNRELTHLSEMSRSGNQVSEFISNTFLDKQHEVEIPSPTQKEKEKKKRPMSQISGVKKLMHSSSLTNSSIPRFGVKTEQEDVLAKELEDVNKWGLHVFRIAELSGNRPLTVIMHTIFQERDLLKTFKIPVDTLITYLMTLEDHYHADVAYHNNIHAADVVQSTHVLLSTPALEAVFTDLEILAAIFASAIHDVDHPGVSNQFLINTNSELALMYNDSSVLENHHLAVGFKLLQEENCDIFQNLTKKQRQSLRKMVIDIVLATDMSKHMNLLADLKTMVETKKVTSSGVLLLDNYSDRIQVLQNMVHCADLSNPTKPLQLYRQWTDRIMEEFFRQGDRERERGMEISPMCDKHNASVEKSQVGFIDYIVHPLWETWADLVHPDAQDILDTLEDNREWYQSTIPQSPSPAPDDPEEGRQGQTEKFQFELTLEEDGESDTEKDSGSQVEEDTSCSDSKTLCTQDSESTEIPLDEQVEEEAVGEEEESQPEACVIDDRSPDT

Compound	Selectivity B/D
Fc1ccc(Cc2cn[nH]c2)nc1-c1cccc(Cl)c1 [Compound 10, 6-((1H-Pyrazol-4-yl)methyl)-2-(3-chlorophenyl)-3-fluoropyridine]	>13
COc1ccc(Nc2cn[nH]c2)nc1-c1cccc(C(F)(F)F)c1 [Compound 13, 5-Methoxy-N-(1H-pyrazol-4-yl)-6-(3-(trifluoromethyl)phenyl)pyridin-2-amine]	>2
COc1ccc(Oc2cn[nH]c2)nc1-c1cccc(OC(F)F)c1 [Compound 18, 6-((1H-Pyrazol-4-yl)oxy)-2-(3-(difluoromethoxy)phenyl)-3-methoxypyridine]	>6
COc1cccc(-c2nc(Nc3cn[nH]c3)ccc2OC(F)F)c1 [Compound 20, 5-(Difluoromethoxy)-6-(3-methoxyphenyl)-N-(1H-pyrazol-4-yl)pyridin-2-amine]	>15
COc1ccc(Cn2cccn2)nc1-c1cccc(F)c1 [Compound 24, 6-((1H-Pyrazol-1-yl)methyl)-2-(3-fluorophenyl)-3-methoxypyridine]	>2
COc1ccc(Cn2cnc(C(F)(F)F)n2)nc1-c1cccc(OC(F)F)c1 [Compound 31, 2-(3-(Difluoromethoxy)phenyl)-3-methoxy-6-((3-(trifluoromethyl)-1H-1,2,4-triazol-1-yl)methyl)pyridine]	>13
COc1ccc(Cn2cncn2)nc1-c1cccc(OC(F)F)c1 [Compound 32, 6-((1H-1,2,4-Triazol-1-yl)methyl)-2-(3-(difluoromethoxy)phenyl)3-methoxypyridine]	>649
COc1ccc(Cn2ncnn2)nc1-c1cccc(OC(F)F)c1 [Compound 34, 6-((2H-Tetrazol-2-yl)methyl)-2-(3-(difluoromethoxy)phenyl)-3methoxypyridine]	>472
COc1cccc(-c2nc(COc3cn[nH]c3)ccc2OC(F)F)c1 [Compound 40, 6-(((1H-Pyrazol-4-yl)oxy)methyl)-3-(difluoromethoxy)-2-(3methoxyphenyl)pyridine]	>27

Next, values leading:

Selectivity B/D	Compound
>13	COc1cccc(-c2nc(Cn3cnc(C(F)(F)F)n3)ccc2OC(F)F)c1 [Compound 44, 3-(Difluoromethoxy)-2-(3-methoxyphenyl)-6-((3-(trifluoromethyl)-1H-1,2,4-triazol-1-yl)methyl)pyridine]
>238	COc1cccc(-c2nc(Cn3cncn3)ccc2OC(F)F)c1 [Compound 45, 6-((1H-1,2,4-Triazol-1-yl)methyl)-3-(difluoromethoxy)-2-(3methoxyphenyl)pyridine]
>575	COc1cccc(-c2nc(Cn3ncnn3)ccc2OC(F)F)c1 [Compound 47, 6-((2H-Tetrazol-2-yl)methyl)-3-(difluoromethoxy)-2-(3methoxyphenyl)pyridine]
>2519	COc1ccc(Cc2ccc(CCO)cc2)nc1-c1cccc(OC(F)F)c1 [Compound 53, 2-(4-((6-(3-(Difluoromethoxy)phenyl)-5-methoxypyridin-2-yl)methyl)phenyl)ethan-1-ol]
>621	COc1ccc(Cc2ccc(CCCO)cc2)nc1-c1cccc(OC(F)F)c1 [Compound 54, 3-(4-((6-(3-(Difluoromethoxy)phenyl)-5-methoxypyridin-2-yl)methyl)phenyl)propan-1-ol]
>420	COc1cccc(-c2nc(Cc3ccc(CCCO)cc3)ccc2OC(F)F)c1 [Compound 56, 3-(4-((5-(Difluoromethoxy)-6-(3-methoxyphenyl)pyridin-2-yl)methyl)phenyl)propan-1-ol]
>61	FC(F)Oc1cccc(-c2nc(Cc3cn[nH]c3)ccc2OCc2ccccc2)c1 [Compound 57]
>13	FC(F)Oc1cccc(-c2nc(Cc3ccncc3)ccc2OCc2ccccc2)c1 [Compound 58, 3-(Benzyloxy)-2-(3-(difluoromethoxy)phenyl)-6-(pyridin-4ylmethyl)pyridine]
>57	FC(F)Oc1cccc(-c2nc(Cn3ccnc3)ccc2OCc2ccccc2)c1 [Compound 59, 6-((1H-Imidazol-1-yl)methyl)-3-(benzyloxy)-2-(3(difluoromethoxy)phenyl)pyridine]
